Assays:
Cytochrome P450 2D6 = Cytochrome P450 2D6 (Homo sapiens, UniProt P10635); assay: Inhibition of CYP2D6 in human liver microsomes at 1 uM measured after 20 mins in presence of NADPH by LC/MS/MS analysis; assay type: ADME
Procedure, shortened: (§1)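 CYP isoforms 1A2, 2D6, 3A4, 2C9 and 2C19 were tested at 1 and 10 µM. Results are % inhibition compared with a no-inhibitor control, run in triplicate.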

CYP3A4 = CYP3A4 (Homo sapiens, UniProt P08684); assay: Inhibition of CYP3A4 in human liver microsomes at 10 uM measured after 20 mins in presence of NADPH by LC/MS/MS analysis relative to control; assay type: ADME; procedure, shortened: as §1
Chain of CYP3A4 (P08684 whole entry): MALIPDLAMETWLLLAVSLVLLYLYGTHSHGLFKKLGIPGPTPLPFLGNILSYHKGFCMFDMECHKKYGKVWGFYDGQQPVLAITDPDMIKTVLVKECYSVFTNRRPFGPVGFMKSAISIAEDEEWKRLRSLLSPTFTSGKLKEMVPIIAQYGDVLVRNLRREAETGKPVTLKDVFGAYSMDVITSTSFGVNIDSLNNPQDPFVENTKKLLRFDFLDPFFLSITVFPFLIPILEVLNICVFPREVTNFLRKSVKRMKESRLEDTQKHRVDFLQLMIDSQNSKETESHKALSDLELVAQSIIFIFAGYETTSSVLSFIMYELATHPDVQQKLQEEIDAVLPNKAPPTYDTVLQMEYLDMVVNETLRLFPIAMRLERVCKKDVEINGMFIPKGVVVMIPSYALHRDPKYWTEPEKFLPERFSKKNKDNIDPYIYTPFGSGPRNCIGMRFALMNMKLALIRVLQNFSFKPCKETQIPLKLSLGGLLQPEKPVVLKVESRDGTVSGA

Prostaglandin E synthase [1] = target: T1, Prostaglandin E synthase (Homo sapiens, UniProt O14684); assay: Inhibition of mPGES-1 in human A549 cells assessed as decrease in IL1beta induced PGE2 release preincubated for 30 mins followed by IL-1beta addition after 16 to 20 hrs by HTRF method; assay type: cell-based
T1 sequence (O14684 whole entry): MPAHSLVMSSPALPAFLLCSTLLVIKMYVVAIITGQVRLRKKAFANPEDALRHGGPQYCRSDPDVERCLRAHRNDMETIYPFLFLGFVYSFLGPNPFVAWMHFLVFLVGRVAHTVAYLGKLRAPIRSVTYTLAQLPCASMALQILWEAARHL

CYP2D6 = CYP2D6 (Homo sapiens, UniProt P10635); assay: Inhibition of CYP2D6 in human liver microsomes at 10 uM measured after 20 mins in presence of NADPH by LC/MS/MS analysis relative to control; assay type: ADME; details: liver microsomes; procedure, shortened: as §1
Chain of CYP2D6 (P10635 whole entry): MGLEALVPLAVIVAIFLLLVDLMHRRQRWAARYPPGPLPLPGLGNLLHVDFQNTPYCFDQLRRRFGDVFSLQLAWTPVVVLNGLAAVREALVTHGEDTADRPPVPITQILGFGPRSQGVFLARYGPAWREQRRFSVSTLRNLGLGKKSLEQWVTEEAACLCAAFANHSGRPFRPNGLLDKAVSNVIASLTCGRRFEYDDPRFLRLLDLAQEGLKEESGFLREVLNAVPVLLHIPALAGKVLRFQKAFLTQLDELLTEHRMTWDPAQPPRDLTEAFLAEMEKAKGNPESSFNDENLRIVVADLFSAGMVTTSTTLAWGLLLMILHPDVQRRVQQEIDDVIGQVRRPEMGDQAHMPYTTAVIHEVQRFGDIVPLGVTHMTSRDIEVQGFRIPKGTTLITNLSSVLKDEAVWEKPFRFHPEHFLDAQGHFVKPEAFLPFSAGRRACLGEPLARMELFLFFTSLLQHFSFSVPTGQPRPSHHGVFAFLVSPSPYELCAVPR

Cytochrome P450 2C9 = Cytochrome P450 2C9 (Homo sapiens, UniProt P11712); assay: Inhibition of CYP2C9 in human liver microsomes at 1 uM measured after 20 mins in presence of NADPH by LC/MS/MS analysis; assay type: ADME; procedure, shortened: as §1
Chain of Cytochrome P450 2C9 (P11712 whole entry): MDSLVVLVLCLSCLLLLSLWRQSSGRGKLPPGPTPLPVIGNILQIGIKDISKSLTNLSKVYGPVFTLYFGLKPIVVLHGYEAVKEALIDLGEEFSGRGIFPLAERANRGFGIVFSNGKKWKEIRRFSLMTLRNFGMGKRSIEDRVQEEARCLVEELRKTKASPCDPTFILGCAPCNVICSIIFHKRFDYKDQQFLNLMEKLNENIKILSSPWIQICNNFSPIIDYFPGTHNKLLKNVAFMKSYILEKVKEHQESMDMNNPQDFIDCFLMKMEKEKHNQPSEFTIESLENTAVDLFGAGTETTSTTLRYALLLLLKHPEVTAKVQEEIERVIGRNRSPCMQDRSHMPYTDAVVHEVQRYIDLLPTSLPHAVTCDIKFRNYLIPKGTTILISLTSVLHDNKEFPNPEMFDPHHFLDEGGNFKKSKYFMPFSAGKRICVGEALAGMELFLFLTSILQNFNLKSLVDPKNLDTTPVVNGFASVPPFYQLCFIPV

Cytochrome P450 2C19 = Cytochrome P450 2C19 (Homo sapiens, UniProt P33261); assay: Inhibition of CYP2C19 in human liver microsomes at 1 uM measured after 40 mins in presence of NADPH by LC/MS/MS analysis; assay type: ADME; procedure, shortened: as §1
Chain of Cytochrome P450 2C19 (P33261 whole entry): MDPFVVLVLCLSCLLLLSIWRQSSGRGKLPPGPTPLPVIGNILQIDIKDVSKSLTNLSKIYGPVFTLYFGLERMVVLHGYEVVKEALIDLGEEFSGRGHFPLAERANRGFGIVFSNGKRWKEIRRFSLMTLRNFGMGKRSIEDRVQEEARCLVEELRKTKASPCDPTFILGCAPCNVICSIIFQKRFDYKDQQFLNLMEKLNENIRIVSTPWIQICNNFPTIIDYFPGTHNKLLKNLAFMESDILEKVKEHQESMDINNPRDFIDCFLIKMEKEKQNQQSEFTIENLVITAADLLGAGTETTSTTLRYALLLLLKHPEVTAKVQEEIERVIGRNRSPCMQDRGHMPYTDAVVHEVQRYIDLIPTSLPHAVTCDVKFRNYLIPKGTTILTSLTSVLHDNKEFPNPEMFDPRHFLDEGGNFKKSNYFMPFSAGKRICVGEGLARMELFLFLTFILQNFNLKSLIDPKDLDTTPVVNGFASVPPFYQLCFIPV

Prostaglandin E synthase [2] = target: T1, Prostaglandin E synthase; assay: Inhibition of recombinant human mPGES-1 expressed in CHO cells assessed as reduction in PGE2 formation using PGH2 a substrate preincubated for 10 mins followed by substrate addition measured after 1 min; assay type: cell-based
Procedure, shortened: (§2)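 mPGES-1 enzyme inhibition. % inhibition values are means of two experiments in duplicate. IC50 values were derived from graphs of at least two experiments in duplicate.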

[3] = Metabolic stability in Guinea pig liver microsomes assessed as parent compound remaining at 1 uM after 60 mins in presence of NADPH by LC/MS/MS analysis; assay type: ADME, Cavia porcellus, microsome; details: read-out: Stability
Procedure, shortened: (§3)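 Compound at 1.0 µM was incubated with liver microsomes (1.0 mg/mL protein) at 37 °C for 60 min. Samples were analysed by LC/MS/MS as % parent remaining. Run in triplicate.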

Cytochrome P450 1A2 = target: T2, Cytochrome P450 1A2 (Homo sapiens, UniProt P05177); assay: Inhibition of CYP1A2 in human liver microsomes at 1 uM measured after 20 mins in presence of NADPH by LC/MS/MS analysis; assay type: ADME; procedure, shortened: as §1
T2 sequence (P05177 whole entry): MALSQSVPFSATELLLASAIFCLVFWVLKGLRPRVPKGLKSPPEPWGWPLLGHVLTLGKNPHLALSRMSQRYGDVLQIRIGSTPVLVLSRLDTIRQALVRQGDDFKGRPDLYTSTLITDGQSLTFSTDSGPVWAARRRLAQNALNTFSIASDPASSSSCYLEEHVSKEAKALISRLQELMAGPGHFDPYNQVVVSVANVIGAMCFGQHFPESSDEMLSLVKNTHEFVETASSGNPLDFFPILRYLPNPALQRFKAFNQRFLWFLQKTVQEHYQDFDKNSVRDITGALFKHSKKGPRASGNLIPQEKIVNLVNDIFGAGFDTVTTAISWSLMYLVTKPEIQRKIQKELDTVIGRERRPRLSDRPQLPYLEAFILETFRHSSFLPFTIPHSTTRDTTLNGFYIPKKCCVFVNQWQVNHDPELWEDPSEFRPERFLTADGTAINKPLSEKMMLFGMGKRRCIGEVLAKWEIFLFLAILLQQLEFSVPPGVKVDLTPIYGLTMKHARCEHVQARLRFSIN

CYP2C9 = CYP2C9 (Homo sapiens, UniProt P11712); assay: Inhibition of CYP2C9 in human liver microsomes at 10 uM measured after 20 mins in presence of NADPH by LC/MS/MS analysis relative to control; assay type: ADME; procedure, shortened: as §1
Chain of CYP2C9 (P11712 whole entry): as the sequence (P11712 whole entry) above

[4] = Metabolic stability in human liver microsomes assessed as parent compound remaining at 1 uM after 60 mins in presence of NADPH by LC/MS/MS analysis; assay type: ADME, microsome; details: read-out: Stability; procedure, shortened: as §3
Cytochrome P450 3A4 = Cytochrome P450 3A4 (Homo sapiens, UniProt P08684); assay: Inhibition of CYP3A4 in human liver microsomes at 1 uM measured after 20 mins in presence of NADPH by LC/MS/MS analysis; assay type: ADME; procedure, shortened: as §1
Chain of Cytochrome P450 3A4 (P08684 whole entry): as the sequence (P08684 whole entry) above

COX2 [5] = target: T3, COX2 (Homo sapiens, UniProt P35354); assay: Inhibition of recombinant human N-terminal His-tagged COX2 expressed in baculovirus infected Sf21 insect cells assessed as decrease in PGE2 release at 1 uM using arachidonic acid as substrate preincubated for 15 mins followed by arachidonic acid addition measured after 5 mins relative to control; details: probe arachidonic acid
T3 sequence (P35354 whole entry): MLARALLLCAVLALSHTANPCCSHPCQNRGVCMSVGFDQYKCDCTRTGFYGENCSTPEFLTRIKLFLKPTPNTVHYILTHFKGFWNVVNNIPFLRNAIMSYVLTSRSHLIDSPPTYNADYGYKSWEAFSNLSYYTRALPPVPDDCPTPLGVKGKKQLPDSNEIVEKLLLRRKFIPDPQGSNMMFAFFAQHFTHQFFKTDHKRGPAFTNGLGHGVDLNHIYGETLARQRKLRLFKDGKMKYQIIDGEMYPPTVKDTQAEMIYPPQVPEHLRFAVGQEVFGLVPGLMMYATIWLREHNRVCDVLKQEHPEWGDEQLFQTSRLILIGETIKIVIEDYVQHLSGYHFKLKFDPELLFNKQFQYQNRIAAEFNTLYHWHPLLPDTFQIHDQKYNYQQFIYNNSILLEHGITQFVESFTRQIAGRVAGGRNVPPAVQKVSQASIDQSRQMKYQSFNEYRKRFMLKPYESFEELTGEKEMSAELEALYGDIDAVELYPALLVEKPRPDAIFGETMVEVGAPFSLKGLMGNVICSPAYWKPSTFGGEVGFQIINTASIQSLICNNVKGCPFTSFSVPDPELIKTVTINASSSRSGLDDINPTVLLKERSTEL

[6] = target: T4, Prostaglandin G/H synthase 2 (Homo sapiens, UniProt P35354); assay: Inhibition of recombinant human N-terminal His-tagged COX2 expressed in baculovirus infected Sf21 insect cells assessed as decrease in PGE2 release using arachidonic acid as substrate preincubated for 15 mins followed by arachidonic acid addition measured after 5 mins
T4 sequence (P35354 whole entry): T3 sequence (P35354 whole entry)

[7] = target: Prostaglandin G/H synthase 1 (Homo sapiens, UniProt P23219); assay: Inhibition of COX1 in human U937 cells assessed as decrease in PGE2 release using arachidonic acid as substrate preincubated for 15 mins followed by arachidonic acid addition measured after 5 mins; assay type: cell-based
Chain of Prostaglandin G/H synthase 1 (P23219 whole entry): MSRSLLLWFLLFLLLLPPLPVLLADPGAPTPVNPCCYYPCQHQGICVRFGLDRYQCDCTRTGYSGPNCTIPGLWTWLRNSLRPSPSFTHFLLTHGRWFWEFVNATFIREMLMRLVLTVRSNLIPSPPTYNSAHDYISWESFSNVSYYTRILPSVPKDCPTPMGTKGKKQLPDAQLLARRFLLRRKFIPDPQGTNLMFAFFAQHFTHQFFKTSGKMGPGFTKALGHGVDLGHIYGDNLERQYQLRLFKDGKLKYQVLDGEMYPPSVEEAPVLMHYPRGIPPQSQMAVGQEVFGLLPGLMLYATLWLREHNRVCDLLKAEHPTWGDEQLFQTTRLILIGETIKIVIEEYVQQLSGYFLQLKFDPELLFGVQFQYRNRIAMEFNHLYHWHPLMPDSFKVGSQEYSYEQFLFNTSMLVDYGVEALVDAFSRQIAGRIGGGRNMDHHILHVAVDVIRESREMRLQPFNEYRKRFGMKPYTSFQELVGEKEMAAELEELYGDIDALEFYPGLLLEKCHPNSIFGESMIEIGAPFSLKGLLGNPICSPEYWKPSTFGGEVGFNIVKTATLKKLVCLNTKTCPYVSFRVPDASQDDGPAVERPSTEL

COX2 [8] = target: T3, COX2; assay: Inhibition of recombinant human N-terminal His-tagged COX2 expressed in baculovirus infected Sf21 insect cells assessed as decrease in PGE2 release at 10 uM using arachidonic acid as substrate preincubated for 15 mins followed by arachidonic acid addition measured after 5 mins relative to control; details: probe arachidonic acid
[9] = target: T5, Prostaglandin E synthase (Homo sapiens) (UniProt O14684); assay: Inhibition of recombinant human mPGES-1 expressed in CHO cells assessed as reduction in PGE2 formation at 1 uM using PGH2 a substrate preincubated for 10 mins followed by substrate addition measured after 1 min relative to control; assay type: cell-based; procedure, shortened: as §2
T5 sequence (whole entry): T1 sequence (O14684 whole entry)

[10] = Metabolic stability in rat liver microsomes assessed as parent compound remaining at 1 uM after 60 mins in presence of NADPH by LC/MS/MS analysis; assay type: ADME, microsome; details: read-out: Stability; procedure, shortened: as §3
[11] = target: T5, Prostaglandin E synthase (Homo sapiens); assay: Inhibition of recombinant human mPGES-1 expressed in CHO cells assessed as reduction in PGE2 formation at 10 uM using PGH2 a substrate preincubated for 10 mins followed by substrate addition measured after 1 min relative to control; assay type: cell-based; procedure, shortened: as §2
Cavia porcellus = assay: Analgesic activity in Dunkin Hartley guinea pig hyperalgesia pain model assessed as inhibition of LPS-induced thermal hyperalgesia at 10 mg/kg, po qd administered 1 hr prior to LPS stimulation measured after 4.5 hrs by plantar test relative to control; assay type: functional
Procedure, shortened: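 LPS was injected into the guinea pig plantar to induce thermal hyperalgesia, and compound was given orally. Response is expressed as % hyperalgesia, with a saline-injected naive group as 0% and the vehicle-treated LPS group as 100%. Values are mean ± SEM, n = 8 per dose group.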

Chain of Cytochrome P450 2D6 (P10635 whole entry, canonical isoform): as the sequence (P10635 whole entry) above

| inhibition (INH) (Cytochrome P450 2D6) | inhibition at 20 min, 10 µM (CYP3A4) [%] | IC50 (Prostaglandin E synthase [1]) [nM] | inhibition at 20 min, 10 µM (CYP2D6) [%] | inhibition (INH) (Cytochrome P450 2C9) | inhibition (INH) (Cytochrome P450 2C19) | IC50 (Prostaglandin E synthase [2]) [nM] | remaining at 1 h, 1 µM [3] [%] | inhibition (INH) (Cytochrome P450 1A2) | inhibition at 20 min, 10 µM (CYP2C9) [%] | remaining at 1 h, 1 µM [4] [%] | inhibition (INH) (Cytochrome P450 3A4) | inhibition at 5 min, 1 µM (COX2 [5]) [%] | IC50 [6] [nM] | IC50 [7] [nM] | inhibition at 5 min, 10 µM (COX2 [8]) [%] | inhibition [9] [%] | remaining at 1 h, 1 µM [10] [%] | inhibition [11] [%] | Compound | inhibition in vivo at 10 mg/kg (Cavia porcellus) [%] |
| --- | --- | --- | --- | --- | --- | --- | --- | --- | --- | --- | --- | --- | --- | --- | --- | --- | --- | --- | --- | --- |
| Not Active | 24 | 298 | 29 | Not Active | Not Active | 15.9 | 100 | Not Active | 32 | 81 | Not Active | – | – | – | – | – | – | – | CC1(C)Oc2cc(C#Cc3ccccc3C(F)(F)F)ccc2-c2nc(-c3c(C#N)cccc3C#N)[nH]c21 | – |
| Not Active | 37 | 616 | 56 | Not Active | Not Active | 92.9 | 93 | Not Active | 35 | 89 | Not Active | 2.65 | > 10000 | 8350 | 27.4 | 91.4 | 99 | 94.6 | CC1(C)Oc2cc(-c3cccc(C(F)(F)F)c3)ccc2-c2[nH]c(-c3c(F)cccc3Cl)nc21 | – |
| – | – | – | – | – | – | – | – | – | – | – | – | – | – | – | – | – | – | – | O=C(O)Cc1ccccc1Nc1c(Cl)cccc1Cl [DICLOFENAC] | 80 |
